Source: PubChem (several laboratories)
SENP1 FRET inh – blocks the human SENP1 SUMO protease catalytic domain; Q9P0U3; recombinant SENP1 catalytic domain, CyPet-SUMO1-YPet FRET cleavage; inhibition, % at 10 µM; 0.21% of 360,000 active; AID 624204;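 active = inhibition at least 30% at 10 µM, raw YFP signal under a set limit, fluorescence ratio 0.5 to 1.5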
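System: Recombinant human SENP1 catalytic domain, His6-tagged | Incubation: Enzyme reaction for 50 min at room temperature, dark | Medium: Tris pH 8 with BME, BSA, NP40 and catalase | Also added: 25 nM SUMO1 FRET substrate | Compound: 10 µM single point, 0.5% DMSO | Measured by: FRET fluorescence in CFP and YFP emission channels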
ADAM17 inh – inhibitors of human ADAM17; inhibition, % at 6.95 µM; recombinant ADAM17, EDANS/DABCYL FRET peptide cleavage; 0.83% of 370,000 active; AID 720648; P78536;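 active = inhibition above the mean of compounds lying between control limits plus 3 SD, set per campaign, cut at about 8.5% in these data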
Target sequence (P78536 215-824 limits assumed): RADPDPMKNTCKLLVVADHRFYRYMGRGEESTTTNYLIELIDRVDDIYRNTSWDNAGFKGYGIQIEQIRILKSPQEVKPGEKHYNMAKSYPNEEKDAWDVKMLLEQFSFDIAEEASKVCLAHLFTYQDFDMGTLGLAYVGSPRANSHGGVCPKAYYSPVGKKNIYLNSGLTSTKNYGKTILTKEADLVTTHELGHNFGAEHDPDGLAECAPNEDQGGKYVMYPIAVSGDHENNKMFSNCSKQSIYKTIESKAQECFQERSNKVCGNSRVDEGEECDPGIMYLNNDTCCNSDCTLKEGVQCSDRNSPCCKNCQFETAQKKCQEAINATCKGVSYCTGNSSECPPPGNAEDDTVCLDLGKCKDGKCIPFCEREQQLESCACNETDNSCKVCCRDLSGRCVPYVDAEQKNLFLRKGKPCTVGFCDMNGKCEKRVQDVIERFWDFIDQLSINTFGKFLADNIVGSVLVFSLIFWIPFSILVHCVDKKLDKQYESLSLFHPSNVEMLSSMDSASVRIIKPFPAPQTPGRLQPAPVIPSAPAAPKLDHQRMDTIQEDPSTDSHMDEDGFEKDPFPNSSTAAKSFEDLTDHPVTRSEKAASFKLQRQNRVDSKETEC
FAS-TE inh – FAS thioesterase (human) inhibition; P49327; recombinant FAS-TE, OMFH fluorogenic substrate, fluorescence endpoint; inhibition, % at 15 µM; 0.67% of 360,000 active;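 active = compounds whose normalised, plate-corrected inhibition of enzyme fluorescence in the single-dose primary screen is 50% or more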
ADAM10 inh – inhibitors of human ADAM10; recombinant ADAM10, EDANS/DABCYL FRET peptide cleavage, 3 h; inhibition, % at 7 µM; 0.62% of 370,000 active; AID 720582;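 active = inhibition above a per-campaign cutoff equal to the mean of compounds falling between control-based bounds plus 3 SD, cut at about 20% in these data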
ADAM10 confirm – confirmation of inhibitors of human ADAM10 | shares compounds with ADAM10 inh | ADAM10 QFRET peptide cleavage, EDANS fluorescence | inhibition, % at 6.95 µM | 1% of 2,100 active;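 active = inhibition above about 20% chosen separately for each screening run, limit read from the data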
ADAM17 counter – ADAM17 inhibition, counter-screen for ADAM10 exosite hits; shares compounds with ADAM10 inh; ADAM17 QFRET peptide cleavage, EDANS fluorescence; inhibition, % at 6.95 µM; 0.5% of 2,100 active; AID 743214;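 active = mean triplicate inhibition above the solvent-only control wells' mean plus 3 SD, cut at about 12% in these data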
Of the large screens only hits and unclear results are named; the others gave an inactive call (follow-up assays come after a bar, where shown). The list is not random: actives were taken first. Their share in the collection is about 1.9%.

COC(=O)[C@]12C[C@H](CC(=O)NCc3cccc4ccccc34)C(=O)N(Cc3ccco3)C1=C[C@H](COCc1ccccc1)O[C@@H]2C	ADAM10 inh 22.4 (no result: SENP1 FRET inh, FAS-TE inh) | ADAM10 confirm inactive | ADAM17 counter inactive
COc1ccccc1-c1nc2n(n1)C(c1ccccc1Cl)C(C(N)=O)=C(C)N2 (configuration not stated)	none
Cc1[nH][nH]c(=O)c1N=Nc1ccccc1Cl	none
CCCCn1c(N)c(N(CCC(C)C)C(=O)c2ccc(N3CCCC3=O)cc2)c(=O)[nH]c1=O	ADAM10 inh 63.3 | ADAM10 confirm inactive | ADAM17 counter inactive
COC(=O)[C@]12C[C@H](CC(=O)NCc3cccc4ccccc34)C(=O)N(CCc3ccc(OC)c(OC)c3)C1=C[C@H](C(C)(C)C)O[C@@H]2C	ADAM10 inh 21.7 (no result: SENP1 FRET inh, FAS-TE inh) | ADAM10 confirm inactive | ADAM17 counter inactive
O=C(NCc1nc2ccccc2[nH]1)C1=C[C@H](c2coc3ccccc3c2=O)C[C@H](OCc2ccc(CO)cc2)O1	ADAM10 inh 24.1 | ADAM10 confirm inactive | ADAM17 counter inactive
C=CCC[C@@H](Cc1ccc(F)cc1)C(=O)OC[C@@H](Cc1c[nH]c2ccccc12)NC(=O)[C@H](CC=C)CC(=O)NCCO	none
O=C(Nc1ccc(Oc2ccc3ccccc3c2)cc1)c1ccco1	ADAM10 inh 22.6 | ADAM10 confirm inactive | ADAM17 counter inactive
CCOc1ccc(CC(=O)NNC(=S)Nc2ccccc2)cc1Br	ADAM10 inh 20.5 | ADAM10 confirm inactive | ADAM17 counter inactive
COC(=O)[C@]1(CNC(C)=O)CC(=O)N(Cc2ccc(Cl)cc2)[C@@H]1c1ccc(OC)cc1	none (no result: SENP1 FRET inh, FAS-TE inh)
COc1ccc(C(Nc2ccccn2)c2c(NC(=O)c3ccco3)sc(C)c2C)cc1 (configuration not stated)	none
OC(c1ccccc1)(c1ccccc1)C1CCN(CCCOc2ccc(OC(F)(F)F)cc2)CC1	none (no result: SENP1 FRET inh, FAS-TE inh)
COc1cc(-c2nnc(COC(=O)C3c4ccccc4Oc4ccccc43)o2)cc(OC)c1OC	none
COC(=O)[C@]12C[C@H](CC(=O)NCc3cccs3)C(=O)N(Cc3cccc4ccccc34)C1=C[C@H](C1CCCC1)O[C@@H]2C	ADAM10 inh 20.6 (no result: SENP1 FRET inh, FAS-TE inh) | ADAM10 confirm inactive | ADAM17 counter inactive
CCN(c1ccccc1)S(=O)(=O)c1ccc(Cl)c(NC(=O)CSc2n[nH]c(N)n2)c1	none
CSCC[C@H](NC(=O)OC(C)(C)C)c1nnc(SCc2cccc(F)c2)o1	ADAM10 inh 20.4 | ADAM10 confirm inactive | ADAM17 counter inactive
C[C@@H]1CN([C@H](C)CO)C(=O)c2cc(NC(=O)Nc3ccccc3)ccc2O[C@@H](C)CCCCO[C@H]1CN(C)S(=O)(=O)c1ccc(F)cc1	ADAM10 inh 20.3 (no result: SENP1 FRET inh, FAS-TE inh) | ADAM10 confirm inactive | ADAM17 counter inactive
N#Cc1cc(F)cc(OC[C@@H](O)CN2CCC(C(O)(c3ccccc3)c3ccccc3)CC2)c1	none (no result: SENP1 FRET inh, FAS-TE inh)
CC1CC(=O)N(CCc2ccccc2)C(=O)C1	none
O=C1N2Cc3ccccc3C2CS(=O)(=O)N1Cc1ccccc1 (configuration not stated)	none (no result: SENP1 FRET inh, FAS-TE inh)
CN(C(=O)[C@@H](C1CC1)[C@@H](O)c1ccc2ccccc2c1)c1ccccc1	ADAM10 inh 87.2 (no result: SENP1 FRET inh, FAS-TE inh) | ADAM10 confirm inactive | ADAM17 counter inactive
O=C1CCC2(CCCCC2)N1CCCO	none (no result: SENP1 FRET inh, FAS-TE inh)
CCOC(=O)N1CCN(C(=O)C[C@H]2C[C@@]3(C(=O)OC)C(=C[C@H](C4CCCC4)O[C@@H]3C)N(Cc3cccc4ccccc34)C2=O)CC1	ADAM10 inh 23.6 (no result: SENP1 FRET inh, FAS-TE inh) | ADAM10 confirm inactive | ADAM17 counter inactive
COc1ccccc1S(=O)(=O)N(C)C[C@H]1Oc2cc(C#CCC3CCCC3)ccc2S(=O)(=O)N([C@H](C)CO)C[C@H]1C	none
O=C1NC[C@H](Cc2ccccc2)N(C[C@@H]2CCCN2C[C@H](Cc2ccccc2)N2C[C@H](Cc3ccccc3)N(CC3CCCCC3)C(=O)C2=O)C1=O	none
O=C1c2ccccc2C(=O)N1CCc1c(-c2ccccc2)[nH]c2ccccc12	ADAM10 inh 20.0 | ADAM10 confirm inactive | ADAM17 counter inactive
O=C(NCc1cn(-c2ccccc2)nc1-c1ccc(F)cc1)c1cccc([N+](=O)[O-])c1	ADAM10 inh 21.3 | ADAM10 confirm inactive | ADAM17 counter inactive
COc1cccc(-n2c(SCC(=O)Nc3nc4ccccc4s3)nc3ccccc3c2=O)c1	none (no result: SENP1 FRET inh, FAS-TE inh)
CC1CCCN(S(=O)(=O)c2ccc(NC(=O)CN3C(=O)NC(C)(c4ccccc4)C3=O)cc2)C1 (configuration not stated)	ADAM10 inh 20.2 | ADAM10 confirm inactive | ADAM17 counter inactive
CC(C)(C)OC(=O)NCCc1nnc(SCc2ccccc2Cl)o1	none
O=C1CCCC2=C1C1(CCCCC1)N=C(Nc1nc3ccccc3o1)N2	none
COc1ccc(CN(CCN2CCOCC2)C(=O)c2ccc(F)cc2Cl)cc1OC	none (no result: SENP1 FRET inh, FAS-TE inh)
C[C@H]1CCCCO[C@@H](CN(C)S(=O)(=O)c2ccc(Cl)cc2)[C@@H](C)CN([C@@H](C)CO)C(=O)c2cc(NS(=O)(=O)c3ccccc3)ccc2O1	none
CC(=O)N1c2ccc(S(=O)(=O)NCC3CCC(C(=O)NCc4ccc(C)cc4)CC3)cc2CC1C (configuration not stated)	ADAM10 inh 74.0 | ADAM10 confirm inactive | ADAM17 counter inactive
N#CC1=C(N)NC(SCc2ccc(Cl)cc2)=C(C#N)C12CCCCC2	none
N#CC1=C(N)NC(SCc2ccc(Br)cc2)=C(C#N)C12CCCCC2	ADAM10 inh 25.4 | ADAM10 confirm inactive | ADAM17 counter inactive
CCOC(=O)N1CCN(C(=O)C[C@@H]2C(=O)N3CCCC4=C3[C@@]2(C(=O)OCC)CCC4)CC1	none (no result: SENP1 FRET inh, FAS-TE inh)
COC(=O)[C@]12C[C@H](CC(=O)N3CCC(c4ccccc4)CC3)C(=O)N(Cc3ccc(Cl)cc3Cl)C1=C[C@H](C(C)(C)C)O[C@@H]2C	none (no result: SENP1 FRET inh, FAS-TE inh)
CCCCn1c(NCc2cc(C)ccc2O)nc2ccccc21	ADAM10 inh 23.1 | ADAM10 confirm inactive | ADAM17 counter inactive
COc1cc2c(cc1OC)C(c1ccccc1)N(C(=O)c1ccccc1F)CC2 (configuration not stated)	ADAM10 inh 21.4 | ADAM10 confirm inactive | ADAM17 counter inactive
COc1ccc(S(=O)(=O)Nc2ccccc2)cc1	none
CCc1ccc2c(CN3CCN(S(=O)(=O)c4cccs4)CC3)cc(=O)oc2c1	ADAM10 inh 20.7 | ADAM10 confirm inactive | ADAM17 counter inactive
CCCn1c(NCc2ccccc2NS(=O)(=O)c2ccc(C)cc2)nc2ccccc21	none
Cc1c(C(=O)Nc2ccc(Cl)cc2)c2ccccn2c1C(=O)c1ccccc1	none
O=C(Cc1ccccc1Cl)Nc1ccc(S(=O)(=O)Nc2nccs2)cc1	none
Cc1ccc(NS(=O)(=O)c2ccc(NC(=O)c3cccc(NC(=O)C(C)C)c3)cc2)cc1	ADAM10 inh 23.5 | ADAM10 confirm inactive | ADAM17 counter inactive
CC1(C)C=Cc2c(ccc3c2OC[C@H](c2ccc(O)cc2O)C3)O1	ADAM10 inh 28.0 | ADAM10 confirm inactive | ADAM17 counter inactive
CC(C)(C)CC(C)(C)NC(=O)CSCC(=O)Nc1ccc2ccccc2c1	ADAM10 inh 24.8 | ADAM10 confirm inactive | ADAM17 counter inactive
Cn1c(NCc2cc(Br)ccc2O)nc2ccccc21	ADAM10 inh 20.6 | ADAM10 confirm inactive | ADAM17 counter inactive
COc1cccc(CNc2ccc(Br)cn2)c1O	ADAM10 inh 24.6 | ADAM10 confirm inactive | ADAM17 counter inactive
